ChEMBL document CHEMBL1152649, “Synthesis, cytotoxicity and human telomerase inhibition activities of a series of 1,2-heteroannelated anthraquinones and anthra[1,2-d]imidazole-6,11-dione homologues” (2009)
The source made the active and inactive calls. No cut-off for these calls is given here.

Experiments:
SK-OV-3 = assay: Antiproliferative activity against human SKOV3 cells assessed as cell growth at 10 uM; format: functional; conditions: read-out: Activity
Outline: (§1)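 NCI 60 cell line panel, single-dose screen (10^-5 M) run by the developmental therapeutics program protocol. Results are given as growth percent of treated cells relative to untreated control cells for each line.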

NCI/ADR-RES = assay: Antiproliferative activity against human NCI/ADR-RES cells assessed as cell growth at 10 uM; format: functional; conditions: read-out: Activity; outline: as §1
[1] = Antiproliferative activity against human RPMI8266 cells assessed as cell growth at 10 uM; format: functional; conditions: read-out: Activity; outline: as §1
MOLT-4 = assay: Antiproliferative activity against human MOLT4 cells assessed as cell growth at 10 uM; format: functional; conditions: read-out: Activity; outline: as §1
HL-60(TB) = assay: Antiproliferative activity against human HL-60(TB) cells assessed as cell growth at 10 uM; format: functional; conditions: read-out: Activity
Outline: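 NCI Developmental Therapeutics Program 60-cell-line one-dose screen at 10^-5 M. Readout is growth percentage of treated cells relative to untreated control cells.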

NCI-H522 = assay: Antiproliferative activity against human NCI-H522 cells assessed as cell growth at 10 uM; format: functional; conditions: read-out: Activity; outline: as §1
SF-295 = assay: Antiproliferative activity against human SF295 cells assessed as cell growth at 10 uM; format: functional; conditions: read-out: Activity; outline: as §1
[2] = biological target: Telomerase reverse transcriptase (Homo sapiens) (UniProt O14746); assay: Inhibition of TERT in human H1299 cells assessed as residual transcriptional activity at 1 uM after 24 hrs by SEAP reporter gene assay; values are per cent of control
Chain of Telomerase reverse transcriptase (Homo sapiens) (O14746 whole entry): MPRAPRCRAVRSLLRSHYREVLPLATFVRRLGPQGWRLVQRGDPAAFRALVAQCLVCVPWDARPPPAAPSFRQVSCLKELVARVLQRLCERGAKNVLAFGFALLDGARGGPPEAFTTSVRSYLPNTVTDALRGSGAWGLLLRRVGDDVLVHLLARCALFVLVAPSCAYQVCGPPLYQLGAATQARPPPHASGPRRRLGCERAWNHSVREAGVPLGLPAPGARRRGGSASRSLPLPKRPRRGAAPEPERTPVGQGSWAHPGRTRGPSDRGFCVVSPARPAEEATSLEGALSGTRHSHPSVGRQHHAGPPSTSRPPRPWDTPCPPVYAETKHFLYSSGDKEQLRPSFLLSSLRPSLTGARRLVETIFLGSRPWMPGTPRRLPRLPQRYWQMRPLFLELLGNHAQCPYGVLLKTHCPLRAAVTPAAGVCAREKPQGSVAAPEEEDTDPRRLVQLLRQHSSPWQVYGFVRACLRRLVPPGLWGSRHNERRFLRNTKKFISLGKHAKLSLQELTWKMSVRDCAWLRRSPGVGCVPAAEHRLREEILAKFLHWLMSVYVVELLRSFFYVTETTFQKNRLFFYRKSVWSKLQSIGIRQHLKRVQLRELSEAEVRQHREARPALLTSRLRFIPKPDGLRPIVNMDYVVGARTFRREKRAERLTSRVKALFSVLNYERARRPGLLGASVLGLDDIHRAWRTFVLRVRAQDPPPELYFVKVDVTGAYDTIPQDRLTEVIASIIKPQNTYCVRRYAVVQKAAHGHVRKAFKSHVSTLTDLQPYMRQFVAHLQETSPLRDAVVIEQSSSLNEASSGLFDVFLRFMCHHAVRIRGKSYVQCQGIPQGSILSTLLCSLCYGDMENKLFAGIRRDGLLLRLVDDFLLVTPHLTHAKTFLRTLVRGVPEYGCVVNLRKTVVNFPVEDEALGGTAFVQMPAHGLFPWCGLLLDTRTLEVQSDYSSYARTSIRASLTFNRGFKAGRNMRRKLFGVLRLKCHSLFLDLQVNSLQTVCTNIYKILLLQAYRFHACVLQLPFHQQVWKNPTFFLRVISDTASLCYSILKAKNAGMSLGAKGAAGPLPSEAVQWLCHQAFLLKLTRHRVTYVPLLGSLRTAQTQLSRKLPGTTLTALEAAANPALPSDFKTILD

U-251 = assay: Antiproliferative activity against human U251 cells assessed as cell growth at 10 uM; format: functional; conditions: read-out: Activity
Outline: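 NCI 60 cell line panel, single dose (10^-5 M), run per the Developmental Therapeutics Program protocol (one dose mean graph). Each result is the growth percentage of treated cells relative to untreated control cells.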

MDA-MB-435 = assay: Antiproliferative activity against human MDA-MB-435 cells assessed as cell growth at 10 uM; format: functional; conditions: read-out: Activity; outline: as §1
MCF7 = assay: Antiproliferative activity against human MCF7 cells assessed as cell growth at 10 uM; format: functional; conditions: read-out: Activity; outline: as §1
[3] = Cytotoxicity against human H1299 cells at 1 uM after 48 hrs by MTT assay; format: functional; conditions: NCI-H1299, 48 h
Outline: (§2)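 H1299 non-small cell lung cancer cells were grown in RPMI 1640 with 10% FBS, penicillin and streptomycin at 37 °C under 5% CO2. About 2 × 10³ cells per well were seeded and left 24 h. Compounds were dissolved fresh in DMSO, diluted into complete medium and applied for 48 h. MTT was then added for 4 h at 37 °C, followed by lysis buffer (20% SDS, 50% DMF) for 16 h, and absorbance was read at 550 nm.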

[4] = biological target: Telomerase reverse transcriptase (Homo sapiens) (UniProt O14746); assay: Inhibition of telomerase in human H1299 cells up to 100 uM by TRAP assay; format: cell-based
Outline: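 PCR-based telomeric repeat amplification protocol (TRAP). The telomerase source was total lysate of H1299 lung cancer cells, with protein measured against BSA standards. Controls were extract without inhibitor and RNase A-treated extract.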

MDA-MB-231 = assay: Antiproliferative activity against human MDA-MB-231 cells assessed as cell growth at 10 uM; format: functional; conditions: read-out: Activity; outline: as §1
[5] = Cytotoxicity against human H1299 cells at 10 uM after 48 hrs by MTT assay; format: functional; conditions: NCI-H1299, 48 h; outline: as §2

Structure (SMILES) | growth at 10 µM (SK-OV-3) [%] | growth at 10 µM (NCI/ADR-RES) [%] | growth at 10 µM [1] [%] | growth at 10 µM (MOLT-4) [%] | growth at 10 µM (HL-60(TB)) [%] | growth at 10 µM (NCI-H522) [%] | growth at 10 µM (SF-295) [%] | residual activity [2] [%] | growth at 10 µM (U-251) [%] | growth at 10 µM (MDA-MB-435) [%] | growth at 10 µM (MCF7) [%] | viability at 1 µM [3] [%] | inhibition [4] | growth at 10 µM (MDA-MB-231) [%] | viability at 10 µM [5] [%]
CC1(C)Nc2ccc3c(c2N1)C(=O)c1ccccc1C3=O | 35.9 | 103 | 99.9 | 116 | 129 | 38.9 | 98 | 96 | 87.8 | 125 | 83.6 | 98 | inactive | 72.9 | 93
O=C1c2ccccc2C(=O)c2c1ccc1nc(-c3ccc(Br)cc3)[nH]c21 | 105 | 93.7 | 95.2 | 101 | 100 | 76.5 | 119 | 89 | 105 | 110 | 75.3 | 96 | inactive | 92.3 | 85
COc1cc(-c2nc3ccc4c(c3[nH]2)C(=O)c2ccccc2C4=O)ccc1O | 113 | 103 | 81 | 96.4 | 123 | 71.5 | 127 | 85 | 103 | 103 | 57.5 | 71 | inactive | 87.9 | 70
CN(C)c1ccc(-c2nc3ccc4c(c3[nH]2)C(=O)c2ccccc2C4=O)cc1 | 202 | 108 | 78.4 | 101 | 89.7 | 87.1 | 159 | 92 | 102 | 106 | 67.4 | 88 | inactive | 94.4 | 62
O=C1c2ccccc2C(=O)c2c1ccc1nc(-c3ccccc3)[nH]c21 | 115 | 90.2 | 61.1 | 88.3 | 99 | 80.4 | 73.6 | 81 | 97.1 | 101 | 51.8 | 79 | inactive | 81.4 | 72
N#Cc1ccc(-c2nc3ccc4c(c3[nH]2)C(=O)c2ccccc2C4=O)cc1 | 104 | 102 | 114 | 87.1 | 145 | 141 | 120 | 91 | 112 | 113 | 62.7 | 80 | inactive | 87.1 | 77
Cc1ccc(-c2nc3ccc4c(c3[nH]2)C(=O)c2ccccc2C4=O)cc1 | 84.5 | 104 | 91.5 | 106 | 125 | 84.7 | 94.2 | 86 | 104 | 105 | 41.9 | 75 | inactive | 97.6 | 72
